Measured values collected from several papers.
Target: Activin receptor type-1B (ACVR1B, Homo sapiens, UniProt P36896)
Sequence (P36896 24-505, as in one of the studies): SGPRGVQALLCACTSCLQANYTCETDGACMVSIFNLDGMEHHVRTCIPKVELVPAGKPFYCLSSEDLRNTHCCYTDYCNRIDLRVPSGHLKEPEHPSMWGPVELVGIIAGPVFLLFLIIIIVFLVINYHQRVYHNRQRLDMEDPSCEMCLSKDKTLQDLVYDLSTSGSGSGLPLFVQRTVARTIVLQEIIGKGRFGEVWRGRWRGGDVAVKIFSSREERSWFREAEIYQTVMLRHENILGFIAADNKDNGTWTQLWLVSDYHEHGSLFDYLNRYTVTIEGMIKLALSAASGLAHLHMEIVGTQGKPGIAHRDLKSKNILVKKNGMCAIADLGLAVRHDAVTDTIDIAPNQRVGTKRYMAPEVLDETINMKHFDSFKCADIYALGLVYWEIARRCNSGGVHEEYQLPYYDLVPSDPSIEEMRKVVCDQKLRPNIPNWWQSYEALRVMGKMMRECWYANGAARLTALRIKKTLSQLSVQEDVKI

| SMILES | effect on | action | method | concentration | measurement | result |
| --- | --- | --- | --- | --- | --- | --- |
| Nc1ncc(-c2nc(N3CCOCC3)nc(N3CCOCC3)n2)c(C(F)F)n1 | binding |  | competition with immobilised ligand | 10 µM | remaining binding | 94% |
| C#Cc1n[nH]c2c(-c3cn([C@@H](C)c4ccccn4)c(=O)[nH]c3=O)cc(F)cc12 | enzyme activity | inhibitor |  | 0.1 µM | inhibition | -3.4% |
| O=c1[nH]c2ccccc2n1C1CCN(Cc2ccc(-c3[nH]c4cc5ncnc5cc4nc3-c3ccccc3)cc2)CC1 | cell-free assay |  |  | 0.5 µM | remaining signal | 111% |
| Cn1cc(-c2cccc(N3CCc4c(sc5c4CC(C)(C)C5)C3=O)c2CO)cc(Nc2ccncn2)c1=O | enzyme activity | inhibitor |  | 1 µM | inhibition | -5% |
| Cn1cncc1[C@](O)(COc1ccc(C#N)cc1-c1ccc(OC(F)(F)F)cc1)c1ccc(C#N)cc1 | cell-free assay |  | competition with immobilised ligand | 1 µM | remaining binding | 87% |
| C#Cc1n[nH]c2c(-c3cn([C@@H](C)c4ccccc4)c(=O)[nH]c3=O)cc(F)cc12 | enzyme activity | inhibitor |  | 0.1 µM | inhibition | -3.3% |
| Cc1nn(C)cc1-c1nc2c(N3CCN(Cc4ccc(Cl)cc4)CC3)c(Cl)cnc2[nH]1 | binding |  | competition with immobilised ligand | 1 µM | remaining binding | 68% |
| CC(C)(C)c1cc(C=C(C#N)C#N)cc(Br)c1O | enzyme activity | inhibitor |  | 0.5 µM | remaining activity | 108% |
| N#CC1(c2ccccn2)CCN(Cc2cc(C(=O)O)c(=O)n3ccccc23)CC1 | cell-free assay |  | competition with immobilised ligand | 1 µM | remaining binding | 94% |
| COc1ncccc1-c1cnn2ccc(N3CCN(C(=O)OC(C)C)CC3)nc12 | binding |  | competition with immobilised ligand | 1 µM | remaining binding | 93% |
| Cn1cc(-c2cc(F)cc(N3CCn4c(cc5c4CCCC5)C3=O)c2CO)cc(Nc2ccc(N3CCN(C4COC4)CC3)cn2)c1=O | enzyme activity | inhibitor |  | 0.1 µM | inhibition | -1% |
| COc1cc(Nc2ncc(F)c(Nc3ccc4c(n3)NC(=O)C(C)(C)O4)n2)cc(OC)c1OC | binding |  | competition with immobilised ligand | 10 µM | inhibition | 55% |
